In ChEMBL document CHEMBL4359840, “Computationally Driven Structure Optimization, Synthesis, and Biological Evaluation of Imidazole-Based Proprotein Convertase Subtilisin/Kexin 9 (PCSK9) Inhibitors” (J Med Chem, 2019):
Blank lines part the entries; values can stand above or below the compound they belong to. Activity calls are given as the source filed them. The calls are words filed in the database; no cut-off is given here.

Tests used:
[1] = biological target: T1, PCSK9/LDLR (Homo sapiens) (UniProt Q8NBP7+P01130); experiment: Inhibition of PCSK9 (unknown origin) interaction with LDLR expressed in human HepG2 cells assessed as LDL uptake level at 10 uM measured after 2 hrs by LDL-Dylight 550 dye based fluorescence assay (reference value: 34.8 to 67%); type: cell-based; set-up: scale not given: the % may be the effect or the level left
HepG2 = experiment: Cytotoxicity against human HepG2 cells assessed as reduction in cell viability at 0.1 to 10 uM measured after 48 hrs by MTT assay; type: cell-based; conditions: hepg2, 48 h
[2] = biological target: T1, PCSK9/LDLR (Homo sapiens); experiment: Inhibition of PCSK9 (unknown origin) interaction with LDLR expressed in human HepG2 cells assessed as increase LDLR level on cell membrane measured after 2 hrs by in-cell Western analysis; type: cell-based
[3] = biological target: T1, PCSK9/LDLR (Homo sapiens); experiment: Inhibition of PCSK9 (unknown origin) interaction with LDLR expressed in human HepG2 cells assessed as LDLR level on cell membrane at 1 uM measured after 2 hrs by in-cell Western analysis (reference value: 30.5 to 47.2%); type: cell-based; set-up: scale not given: the % may be the effect or the level left
[4] = biological target: T1, PCSK9/LDLR (Homo sapiens); experiment: Inhibition of PCSK9 (unknown origin) interaction with LDLR expressed in human HepG2 cells assessed as LDL uptake level at 0.1 uM measured after 2 hrs by LDL-Dylight 550 dye based fluorescence assay (reference value: 34.8 to 67%); type: cell-based; set-up: scale not given: the % may be the effect or the level left
[5] = biological target: T1, PCSK9/LDLR (Homo sapiens); experiment: (§1) Inhibition of recombinant His-tagged PCSK9 (unknown origin) binding to recombinant […] AB domain (unknown origin) measured after 2 hrs by ELISA; type: protein assay
How it was run: (§2)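 Commercial kit: compound added with His-tagged PCSK9 to wells coated with recombinant LDLR-AB domain. Bound His-PCSK9 quantified by absorbance at 450 nm. Mean ± s.d. of three independent experiments in duplicate.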

PCSK9/LDLR [6] = biological target: T2, PCSK9/LDLR (Homo sapiens, UniProt Q8NBP7); experiment: as §1; type: protein assay; how it was run: as §2
[7] = biological target: T1, PCSK9/LDLR (Homo sapiens); experiment: Inhibition of PCSK9 (unknown origin) interaction with LDLR expressed in human HepG2 cells assessed as LDLR level on cell membrane at 10 uM measured after 2 hrs by in-cell Western analysis (reference value: 30.5 to 47.2%); type: cell-based; set-up: scale not given: the % may be the effect or the level left
[8] = biological target: T1, PCSK9/LDLR (Homo sapiens); experiment: Inhibition of PCSK9 (unknown origin) interaction with LDLR expressed in human HepG2 cells assessed as LDL uptake level at 1 uM measured after 2 hrs by LDL-Dylight 550 dye based fluorescence assay (reference value: 34.8 to 67%); type: cell-based; set-up: scale not given: the % may be the effect or the level left
[9] = biological target: T1, PCSK9/LDLR (Homo sapiens); experiment: Inhibition of PCSK9 (unknown origin) interaction with LDLR expressed in human HepG2 cells assessed as LDLR level on cell membrane at 0.1 uM measured after 2 hrs by in-cell Western analysis (reference value: 30.5 to 47.2%); type: cell-based; set-up: scale not given: the % may be the effect or the level left
PCSK9/LDLR [10] = biological target: T2, PCSK9/LDLR; experiment: Inhibition of PCSK9 (unknown origin) interaction with LDLR expressed in human HepG2 cells assessed as increase in LDL uptake level measured after 24 hrs by LDL-Dylight 550 dye based fluorescence assay; type: cell-based
Target sequence in this assay (Q8NBP7 31-152 limits assumed): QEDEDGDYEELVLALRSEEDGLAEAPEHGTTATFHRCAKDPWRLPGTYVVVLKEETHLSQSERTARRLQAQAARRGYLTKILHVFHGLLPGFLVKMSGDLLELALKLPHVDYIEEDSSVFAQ
Target sequence in this assay (Q8NBP7 153-692 limits assumed): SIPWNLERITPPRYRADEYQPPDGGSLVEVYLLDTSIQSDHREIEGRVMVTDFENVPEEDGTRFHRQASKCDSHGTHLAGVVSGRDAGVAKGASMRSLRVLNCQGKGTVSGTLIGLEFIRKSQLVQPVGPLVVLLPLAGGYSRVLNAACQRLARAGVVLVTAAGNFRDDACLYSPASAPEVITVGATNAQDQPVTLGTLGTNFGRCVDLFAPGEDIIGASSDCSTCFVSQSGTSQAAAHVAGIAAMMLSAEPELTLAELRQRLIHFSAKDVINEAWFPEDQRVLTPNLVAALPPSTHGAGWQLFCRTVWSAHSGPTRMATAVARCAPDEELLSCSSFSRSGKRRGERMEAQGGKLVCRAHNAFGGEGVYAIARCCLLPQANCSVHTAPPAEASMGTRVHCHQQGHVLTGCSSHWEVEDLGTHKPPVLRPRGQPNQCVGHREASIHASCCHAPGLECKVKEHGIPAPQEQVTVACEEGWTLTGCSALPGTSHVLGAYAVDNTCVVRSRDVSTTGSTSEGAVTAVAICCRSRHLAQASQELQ
Target sequence in this assay (P01130 22-860 partner limits assumed): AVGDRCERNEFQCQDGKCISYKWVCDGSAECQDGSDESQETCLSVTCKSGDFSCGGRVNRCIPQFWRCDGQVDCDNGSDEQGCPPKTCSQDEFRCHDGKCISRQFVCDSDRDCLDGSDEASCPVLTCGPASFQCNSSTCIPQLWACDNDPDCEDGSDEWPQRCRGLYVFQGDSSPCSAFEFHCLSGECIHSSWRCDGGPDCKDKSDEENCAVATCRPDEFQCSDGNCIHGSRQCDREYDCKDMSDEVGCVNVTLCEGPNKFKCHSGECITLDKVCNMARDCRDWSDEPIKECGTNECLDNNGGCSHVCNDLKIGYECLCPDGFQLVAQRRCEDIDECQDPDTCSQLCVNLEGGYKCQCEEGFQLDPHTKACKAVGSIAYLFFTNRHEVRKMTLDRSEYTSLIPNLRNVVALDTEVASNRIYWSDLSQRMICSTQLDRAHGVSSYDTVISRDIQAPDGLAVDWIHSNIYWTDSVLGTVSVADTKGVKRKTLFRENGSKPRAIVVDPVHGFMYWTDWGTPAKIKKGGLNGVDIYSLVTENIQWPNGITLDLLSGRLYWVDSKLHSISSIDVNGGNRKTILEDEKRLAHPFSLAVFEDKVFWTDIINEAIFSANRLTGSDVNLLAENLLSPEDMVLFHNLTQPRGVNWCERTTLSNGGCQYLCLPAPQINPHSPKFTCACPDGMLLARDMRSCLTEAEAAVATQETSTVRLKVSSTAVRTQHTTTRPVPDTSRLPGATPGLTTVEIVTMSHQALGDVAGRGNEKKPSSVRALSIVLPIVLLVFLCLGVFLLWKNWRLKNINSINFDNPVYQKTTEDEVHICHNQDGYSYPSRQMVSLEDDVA

[11] = biological target: T1, PCSK9/LDLR (Homo sapiens); experiment: Inhibition of recombinant His-tagged PCSK9 (unknown origin) binding to recombinant […] AB domain (unknown origin) at 100 uM measured after 2 hrs by ELISA relative to control; type: protein assay; how it was run: as §2
[12] = biological target: T1, PCSK9/LDLR (Homo sapiens); experiment: Inhibition of PCSK9 (unknown origin) interaction with LDLR expressed in human HepG2 cells assessed as increase in LDL uptake level at 10 uM measured after 2 hrs by LDL-Dylight 550 dye based fluorescence assay; type: cell-based
[13] = biological target: T1, PCSK9/LDLR (Homo sapiens); experiment: Inhibition of PCSK9 (unknown origin) interaction with LDLR expressed in human HepG2 cells assessed as increase LDLR level on cell membrane at 10 uM measured after 2 hrs by in-cell Western analysis; type: cell-based
[14] = biological target: T1, PCSK9/LDLR (Homo sapiens); experiment: Inhibition of recombinant His-tagged PCSK9 (unknown origin) binding to recombinant […] AB domain (unknown origin) at 10 uM measured after 2 hrs by ELISA; type: protein assay; how it was run: as §2

T1 sequence (P01130 22-860 partner limits assumed): as above
T1 sequence (Q8NBP7 31-152 limits assumed): as the sequence (Q8NBP7 31-152 limits assumed) above
T1 sequence (Q8NBP7 153-692 limits assumed): as the sequence (Q8NBP7 153-692 limits assumed) above

Activity [1]: 101%
inhibition [2]: Dose-dependent effect
Activity [3]: < 101%
Activity [4]: 63.6%
inhibition [5]: Dose-dependent effect
IC50 (PCSK9/LDLR [6]): 1.38 µM
Activity [7]: < 102%
Activity [8]: < 104%
Activity [9]: < 77.7%
Compound: CNCCCCCn1cncc1-c1ncc(-c2ncc(-c3ccc(OC)cc3)n2C)n1Cc1ccccc1
Activity (HepG2): Non-Toxic

IC50 (PCSK9/LDLR [6]): 20 to 40 µM
Compound: CC(C)C[C@H](C(=O)N1CCN([C@@H](CC(N)=O)C(=O)N[C@@H](CCCNC(=N)N)C(=O)N[C@H]2CCOC2=O)CC1)N1C(=O)N[C@@H](CC(=O)O)C1=O

Activity [3]: < 93.9%
IC50 (PCSK9/LDLR [6]): 1.6 µM
Activity [8]: < 104%
Compound: H-LILPKHSDAD-OH

The remaining lines, values behind:

Compound: Cn1cncc1-c1ncc(-c2ncc(-c3ncc(-c4ccccc4)n3C)n2C)n1C
EC50 (PCSK9/LDLR [10]): 6 µM

Compound: CNCCCCCn1cncc1-c1ncc(-c2ncc(-c3ccc(OC)cc3)n2C)n1CCc1ccccc1
inhibition [5]: Dose-dependent effect
IC50 (PCSK9/LDLR [6]): 3.06 µM

Compound: COc1ccc(-c2cnc(-c3cncn3Cc3ccccc3)n2C)cc1
inhibition [11]: 18.2%
inhibition [12]: inactive
inhibition [13]: inactive
inhibition [14]: inactive
